Source: publication PMC9683076 (Pharmacology Research & Perspectives, 2022)
Like-named read-outs stand apart in the source and are kept apart here.

Tests used:
[1] = cited from earlier work
[2] = type: in vivo, human (healthy adult subjects)
Outline: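 Single-centre, open-label, two-period study in healthy adults. Everolimus 0.75 mg given as a single dose alone on Period 1 Day 1. Blood concentrations gave Cmax, AUCinf, Tmax (median), C12 and t1/2. Natural-log parameters were compared by repeated-measures analysis.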

[3] = type: in vivo, human (healthy adult subjects); remark: listed apart in the source
[4] = 2 mg single-dose sirolimus with ketoconazole 200 mg BID at steady state; cited from earlier work
P-gp = conditions: cited from earlier work
[5] = digoxin with the 3D regimen; cited from earlier work
[6] = cited from earlier work; remark: listed apart in the source
[7] = everolimus co-administered with the 3D regimen vs alone
[8] = sirolimus 2 mg single dose alone, Period 1 Day 1, N = 11, blood, geometric mean (geometric %CV)
[9] = sirolimus co-administered with the 3D regimen vs alone

CO[C@H]1C[C@@H]2CC[C@@H](C)[C@@](O)(O2)C(=O)C(=O)N2CCCC[C@H]2C(=O)O[C@H]([C@H](C)C[C@@H]2CC[C@@H](OCCO)[C@H](OC)C2)CC(=O)[C@H](C)/C=C(\C)[C@@H](O)[C@@H](OC)C(=O)[C@H](C)C[C@H](C)/C=C/C=C/C=C/1C [Everolimus, everolimus]
half-life ([1]; everolimus): ~30 h
increase in AUCinf [2, 7]: 27 fold
increase in Cmax [2, 7]: 4.7 fold
increase in t 1/2 [2, 7]: 2.8 fold
delay in Tmax ([2]; everolimus in the presence of the 3D regimen vs alone): 1 h
AUC(0-inf) ([2]; human, blood, 0.75 mg): 41.9 ng·h/mL
Cmax ([2]; human, blood, 0.75 mg): 3.33 ng/mL
concentration at 12 h ([2]; human, blood, 0.75 mg): 0.513 ng/mL
half-life ([2]; human, blood, 0.75 mg, t 1/2, everolimus 0.75 mg single dose alone, Period 1 Day 1, N = 12, blood, harmonic mean (pseudo-standard deviation)): 42 h

CO[C@H]1C[C@@H]2CC[C@@H](C)[C@@](O)(O2)C(=O)C(=O)N2CCCC[C@H]2C(=O)O[C@H]([C@H](C)C[C@@H]2CC[C@@H](O)[C@H](OC)C2)CC(=O)[C@H](C)/C=C(\C)[C@@H](O)[C@@H](OC)C(=O)[C@H](C)C[C@H](C)/C=C/C=C/C=C/1C [Sirolimus, sirolimus]
half-life ([3]; human, blood, 2 mg, t 1/2, sirolimus 2 mg single dose alone, Period 1 Day 1, N = 11, blood, harmonic mean (pseudo-standard deviation)): 96 h
AUC(0-inf) ([3]; human, blood, oral, 2 mg): 178 ng·h/mL
C24 [3, 8]: 1.14 (29) ng/m
Cmax [3, 8]: 6.66 (33) ng/ml
t 1/2 ([3]; sirolimus 2 mg single dose alone, Period 1 Day 1, N = 11, blood, harmonic mean (pseudo-standard deviation)): 96.3 (15) h
Tmax ([3]; sirolimus 2 mg single dose alone, Period 1 Day 1, N = 11, blood, median (range)): 2.5 (1.5–4.0) h
increase in dose-normalized AUCinf [3, 9]: 38 fold
increase in dose-normalized Cmax [3, 9]: 6.4 fold
increase in t 1/2 [3, 9]: 2.6 fold
delay in Tmax ([3]; sirolimus in the presence of the 3D regimen vs alone): 3.5 h
half-life ([1]; sirolimus): approximately 62 h
increase in Cmax [4]: 4.3 fold

COc1c(-c2ccc3cc(NS(C)(=O)=O)ccc3c2)cc(-n2ccc(=O)[nH]c2=O)cc1C(C)(C)C [dasabuvir]
P-gp inhibition (in vitro data) (P-gp): potential inhibitors of P‐gp

C[C@H]1O[C@@H](O[C@H]2[C@@H](O)C[C@H](O[C@H]3[C@@H](O)C[C@H](O[C@H]4CC[C@@]5(C)[C@H](CC[C@@H]6[C@@H]5C[C@@H](O)[C@]5(C)[C@@H](C7=CC(=O)OC7)CC[C@]65O)C4)O[C@@H]3C)O[C@@H]2C)C[C@H](O)[C@@H]1O [digoxin]
increase in AUC [5]: ≤ 16%
increase in Cmax [5]: ≤ 16%

Cc1ncc2n1-c1ccc(Cl)cc1C(c1ccccc1F)=NC2 [midazolam]
increase in AUC ([6]; midazolam co-administered with boceprevir): 5.3 fold
increase in AUC ([6]; midazolam co-administered with tipranavir/ritonavir): 26.9 fold

Cc1cnc(C(=O)N[C@H]2CCCCC/C=C\[C@@H]3C[C@@]3(C(=O)NS(=O)(=O)C3CC3)NC(=O)[C@@H]3C[C@@H](Oc4nc5ccccc5c5ccccc45)CN3C2=O)cn1 [paritaprevir]
P-gp inhibition (in vitro data) (P-gp): potential inhibitors of P‐gp

CC(C)c1nc(CN(C)C(=O)N[C@H](C(=O)N[C@@H](Cc2ccccc2)C[C@H](O)[C@H](Cc2ccccc2)NC(=O)OCc2cncs2)C(C)C)cs1 [ritonavir]
P-gp inhibition (in vitro data) (P-gp): potential inhibitors of P‐gp
